Results collected from several papers.
Compare with care: the assays were run in different laboratories.
Cell line: PC-3
Observed: cell growth or viability

| Compound | test | conditions | IC50 |
| --- | --- | --- | --- |
| CC1=CC(=O)C(C(C)C)=CC1=O | SRB | 48 h | 12.8 µM |
| NS(=O)(=O)c1ccc(-n2nc(-c3nnc(CCl)o3)cc2-c2ccccc2)cc1 | fluorescence | 48 h | 36.2 µM |
| CC(=O)O[C@H]1C(=O)[C@@]2(C)[C@H]([C@H](OC(=O)c3ccccc3)[C@]3(O)C[C@H](OC(=O)[C@H](O)[C@@H](NC(=O)c4ccccc4)c4ccccc4)C(C)=C1C3(C)C)[C@]1(OC(C)=O)CO[C@@H]1C[C@@H]2O | MTS | 72 h | 0.0004 µM |
| O=c1[nH]cc(F)c(=O)[nH]1 | MTT | 72 h | > 360 µM |
| CC(C)c1ccc(/C=C2\N=C(SCC(=O)O)N(c3ccccc3)C2=O)cc1 | MTT | – | 50 µg/mL |
| NS(=O)(=O)c1ccc(-n2nc(-c3nnc(S)o3)cc2-c2ccccc2)cc1 | fluorescence | 48 h | 51.2 µM |
| COc1cc(C(=O)c2nc(-c3ccsc3)c[nH]2)cc(OC)c1OC | MTS | 72 h | 0.0873 µM |
| CC1(P2(=O)CCCCC2)CCCCC1 | MTT | 72 h | > 100 µM |
| COc1cc(C(=O)c2nc(-c3cccc4[nH]ccc34)c[nH]2)cc2c1OC=CO2 | MTS | 72 h | 0.0102 µM |
| CN(C)c1cccc2c(S(=O)(=O)NCCCCN=C=S)cccc12 | MTT | 24 h | 16.8 µM |
| COc1cc(C(=O)c2nc(-c3cccc4[nH]ccc34)cs2)cc(OC)c1OC | MTS | 72 h | 0.0065 µM |
| CC(=O)O[C@H]1[C@H](OC(C)=O)[C@@H](Nc2cc3cccnc3c3ncccc23)OC[C@@H]1OC(C)=O | MTT | 48 h, dark | 1.4 µM |
| O=C1/C(=C/c2ccc3ccccc3c2O)NC(=S)N1c1ccccc1 | MTT | – | 6.04 µg/mL |
| CC(=NNC(=O)c1cc(-c2ccccc2)n(-c2ccc(S(N)(=O)=O)cc2)n1)c1ccc(Br)cc1 | fluorescence | 48 h | 48 µM |
| COc1cccc2c1C(=O)c1c(O)c3c(c(O)c1C2=O)C[C@@](O)(C(=O)CO)C[C@@H]3O[C@H]1C[C@H](N)[C@H](O)[C@H](C)O1 | MTT | 72 h | 0.3 µM |
| COc1cc(C=NNC(=O)c2cc(-c3ccccc3)n(-c3ccc(S(N)(=O)=O)cc3)n2)cc(OC)c1OC | fluorescence | 48 h | 33.4 µM |
| COc1cc(C(=O)c2nc(-c3cccc4c3CCN4)c[nH]2)cc(OC)c1OC | MTS | 72 h | 0.022 µM |
| NS(=O)(=O)c1ccc(-n2nc(C(=O)NN=Cc3cccnc3)cc2-c2ccccc2)cc1 | fluorescence | 48 h | 38.6 µM |
| COc1cc(C(=O)c2nc(-c3cccc4c3CC(=O)N4)c[nH]2)cc(OC)c1OC | MTS | 72 h | 0.0186 µM |
